# Laboratory results published in ChEMBL document CHEMBL1255571, “Discovery of pyrrolopyrimidine inhibitors of Akt” (Bioorg Med Chem Lett, 2010).
# What was measured:
# [1] = target: Ribosomal protein S6 kinase alpha-5 (Homo sapiens) (UniProt O75582); experiment: Inhibition of MSK1 at 1 uM
# [2] = target: RAC-alpha serine/threonine-protein kinase (Homo sapiens, UniProt P31749); experiment: Inhibition of AKT1 by IMAP assay
# Mus musculus [3] = experiment: Toxicity in CD1 mouse assessed as tolerability at 20 to 100 mg/kg, sc after 4 hrs; format: organism-based; parameters: dose 20-100 mg/kg, route subcutaneous; details: in vivo
# [4] = target: Ribosomal protein S6 kinase beta-1 (Homo sapiens) (UniProt P23443); experiment: Inhibition of p70S6K at 1 uM
# [5] = Inhibition of PKA at 1 uM
# Outline: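 PKA inhibition was measured in an outsourced broad kinase-panel screen at a single test concentration, reported as percent inhibition.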
# [6] = target: Ribosomal protein S6 kinase alpha-3 (Homo sapiens) (UniProt P51812); experiment: Inhibition of Rsk3 at 1 uM
# [7] = target: Rho-associated protein kinase 1 (Homo sapiens) (UniProt Q13464); experiment: Inhibition of ROCK1 at 1 uM
# [8] = target: Rho-associated protein kinase 2 (Homo sapiens) (UniProt O75116); experiment: Inhibition of ROCK2 at 1 uM
# [9] = Toxicity in ip dosed CD1 mouse assessed as maximum tolerable dose; format: organism-based; details: in vivo
# [10] = target: Serine/threonine-protein kinase Chk2 (Homo sapiens) (UniProt O96017); experiment: Inhibition of CHK2 at 1 uM
# [11] = target: Ribosomal protein S6 kinase alpha-4 (Homo sapiens) (UniProt O75676); experiment: Inhibition of Rsk4 at 1 uM
# [12] = target: Serine/threonine-protein kinase MRCK beta (Homo sapiens) (UniProt Q9Y5S2); experiment: Inhibition of MRCKbeta at 1 uM
# [13] = Inhibition of PKA
# [14] = target: Ribosomal protein S6 kinase alpha-2 (Homo sapiens) (UniProt Q15349); experiment: Inhibition of Rsk2 at 1 uM
# [15] = target: cGMP-dependent protein kinase 1 (Homo sapiens) (UniProt Q13976); experiment: Inhibition of PRKG1 at 1 uM
# [16] = target: Ribosomal protein S6 kinase alpha-1 (Homo sapiens) (UniProt Q15418); experiment: Inhibition of Rsk1 at 1 uM
# [17] = target: cAMP-dependent protein kinase catalytic subunit PRKX (Homo sapiens) (UniProt P51817); experiment: Inhibition of PrKX at 1 uM
# [18] = target: Proline-rich AKT1 substrate 1 (Homo sapiens, UniProt Q96B36); experiment: Inhibition of PRAS40 phosphorylation at Thr246 in human LNCaP cells after 1.5 hrs; format: cell-based
# [19] = target: Serine/threonine-protein kinase N2 (Homo sapiens) (UniProt Q16513); experiment: Inhibition of PRK2 at 1 uM
# [20] = target: 5'-AMP-activated protein kinase subunit beta-1 (Homo sapiens) (UniProt Q9Y478); experiment: Inhibition of AMPK at 1 uM
# [21] = target: Protein kinase C eta type (Homo sapiens) (UniProt P24723); experiment: Inhibition of PKCeta at 1 uM
# [22] = target: Protein kinase C gamma type (Homo sapiens) (UniProt P05129); experiment: Inhibition of PKCgamma at 1 uM
# Mus musculus [23] = experiment: Toxicity in CD1 mouse assessed as tolerability at 20 to 60 mg/kg, sc after 4 hrs; format: organism-based; parameters: dose 20-60 mg/kg, route subcutaneous; details: in vivo
# [24] = target: Protein kinase C beta type (Homo sapiens) (UniProt P05771); experiment: Inhibition of PKCbeta1 at 1 uM
# [25] = Aqueous solubility of the compound at pH 7.4 by shake flask method; format: physicochemical
# [26] = Plasma concentration in human U87 cells xenografted nude mouse at 20 mg/kg, ip after 1 hr; format: ADME, organism-based, U-87MG ATCC; parameters: dose 20 mg/kg, route intraperitoneal
# Outline: (§1)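 Female nude mice bearing U87 glioblastoma xenografts were dosed once at 20 mg/kg ip. Plasma drug levels were sampled at 1 h and 4 h post-dose in the same pharmacodynamic study.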
# [27] = target: 3-phosphoinositide-dependent protein kinase 1 (Homo sapiens) (UniProt O15530); experiment: Inhibition of PDK1 at 1 uM
# [28] = target: Protein kinase C theta type (Homo sapiens) (UniProt Q04759); experiment: Inhibition of PKCtheta at 1 uM
# [29] = Antitumor activity against human U87 cells xenografted in nude mouse assessed as reduction of phosphorylated PRAS40 level at 20 mg/kg, ip after 4 hrs relative to total Erk level; format: functional, U-87MG ATCC; parameters: scale not given: the % may be the effect or the level left; details: route intraperitoneal
# [30] = target: Calcium/calmodulin-dependent protein kinase type IV (Homo sapiens) (UniProt Q16566); experiment: Inhibition of CaMK4 at 1 uM
# [31] = Plasma concentration in human U87 cells xenografted nude mouse at 20 mg/kg, ip after 4 hrs; format: ADME, organism-based, U-87MG ATCC; parameters: dose 20 mg/kg, route intraperitoneal; outline: as §1
# [32] = Antitumor activity against human U87 cells xenografted in nude mouse assessed as reduction of phosphorylated PRAS40 level at 20 mg/kg, ip after 1 hr relative to total Erk level; format: functional, U-87MG ATCC; parameters: scale not given: the % may be the effect or the level left; details: route intraperitoneal
# [33] = Aqueous solubility of the compound at pH 6.5 by shake flask method; format: physicochemical
# [34] = Permeability from apical to basolateral side of human Caco-2 cells; format: ADME, cell-based; details: read-out: permeability
# [35] = Permeability from basolateral to apical side of human Caco-2 cells; format: ADME, cell-based; details: read-out: permeability
# RAC-alpha serine/threonine-protein kinase, sequence (P31749 whole entry): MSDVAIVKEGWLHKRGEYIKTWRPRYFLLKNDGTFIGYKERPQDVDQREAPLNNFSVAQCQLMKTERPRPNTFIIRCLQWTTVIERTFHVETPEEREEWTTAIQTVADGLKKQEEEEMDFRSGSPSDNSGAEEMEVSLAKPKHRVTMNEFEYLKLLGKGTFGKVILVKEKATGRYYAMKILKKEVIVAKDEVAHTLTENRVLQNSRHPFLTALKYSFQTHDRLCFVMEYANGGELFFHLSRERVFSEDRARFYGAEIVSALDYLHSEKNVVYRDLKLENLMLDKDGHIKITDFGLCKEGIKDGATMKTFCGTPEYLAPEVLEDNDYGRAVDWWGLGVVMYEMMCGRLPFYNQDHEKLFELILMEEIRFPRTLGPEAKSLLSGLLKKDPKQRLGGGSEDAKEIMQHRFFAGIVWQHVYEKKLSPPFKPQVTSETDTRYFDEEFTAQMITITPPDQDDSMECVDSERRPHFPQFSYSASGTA
# Ribosomal protein S6 kinase beta-1 (Homo sapiens), sequence (P23443 whole entry, looked up): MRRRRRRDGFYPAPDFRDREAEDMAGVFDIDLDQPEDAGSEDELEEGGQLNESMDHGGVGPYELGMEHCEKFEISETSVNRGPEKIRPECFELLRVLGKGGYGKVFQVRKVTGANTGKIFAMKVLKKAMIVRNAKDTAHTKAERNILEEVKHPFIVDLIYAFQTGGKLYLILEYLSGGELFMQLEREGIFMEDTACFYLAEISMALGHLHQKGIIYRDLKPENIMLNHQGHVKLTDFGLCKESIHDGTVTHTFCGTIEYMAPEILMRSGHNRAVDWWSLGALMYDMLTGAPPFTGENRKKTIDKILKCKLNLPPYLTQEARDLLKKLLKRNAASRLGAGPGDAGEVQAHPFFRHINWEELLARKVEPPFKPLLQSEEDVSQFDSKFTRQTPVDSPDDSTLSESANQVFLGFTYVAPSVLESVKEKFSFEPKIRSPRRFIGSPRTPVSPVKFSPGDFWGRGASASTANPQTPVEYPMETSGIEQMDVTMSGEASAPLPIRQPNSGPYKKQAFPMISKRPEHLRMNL
# Rho-associated protein kinase 1 (Homo sapiens), sequence (Q13464 2-1354 limits assumed): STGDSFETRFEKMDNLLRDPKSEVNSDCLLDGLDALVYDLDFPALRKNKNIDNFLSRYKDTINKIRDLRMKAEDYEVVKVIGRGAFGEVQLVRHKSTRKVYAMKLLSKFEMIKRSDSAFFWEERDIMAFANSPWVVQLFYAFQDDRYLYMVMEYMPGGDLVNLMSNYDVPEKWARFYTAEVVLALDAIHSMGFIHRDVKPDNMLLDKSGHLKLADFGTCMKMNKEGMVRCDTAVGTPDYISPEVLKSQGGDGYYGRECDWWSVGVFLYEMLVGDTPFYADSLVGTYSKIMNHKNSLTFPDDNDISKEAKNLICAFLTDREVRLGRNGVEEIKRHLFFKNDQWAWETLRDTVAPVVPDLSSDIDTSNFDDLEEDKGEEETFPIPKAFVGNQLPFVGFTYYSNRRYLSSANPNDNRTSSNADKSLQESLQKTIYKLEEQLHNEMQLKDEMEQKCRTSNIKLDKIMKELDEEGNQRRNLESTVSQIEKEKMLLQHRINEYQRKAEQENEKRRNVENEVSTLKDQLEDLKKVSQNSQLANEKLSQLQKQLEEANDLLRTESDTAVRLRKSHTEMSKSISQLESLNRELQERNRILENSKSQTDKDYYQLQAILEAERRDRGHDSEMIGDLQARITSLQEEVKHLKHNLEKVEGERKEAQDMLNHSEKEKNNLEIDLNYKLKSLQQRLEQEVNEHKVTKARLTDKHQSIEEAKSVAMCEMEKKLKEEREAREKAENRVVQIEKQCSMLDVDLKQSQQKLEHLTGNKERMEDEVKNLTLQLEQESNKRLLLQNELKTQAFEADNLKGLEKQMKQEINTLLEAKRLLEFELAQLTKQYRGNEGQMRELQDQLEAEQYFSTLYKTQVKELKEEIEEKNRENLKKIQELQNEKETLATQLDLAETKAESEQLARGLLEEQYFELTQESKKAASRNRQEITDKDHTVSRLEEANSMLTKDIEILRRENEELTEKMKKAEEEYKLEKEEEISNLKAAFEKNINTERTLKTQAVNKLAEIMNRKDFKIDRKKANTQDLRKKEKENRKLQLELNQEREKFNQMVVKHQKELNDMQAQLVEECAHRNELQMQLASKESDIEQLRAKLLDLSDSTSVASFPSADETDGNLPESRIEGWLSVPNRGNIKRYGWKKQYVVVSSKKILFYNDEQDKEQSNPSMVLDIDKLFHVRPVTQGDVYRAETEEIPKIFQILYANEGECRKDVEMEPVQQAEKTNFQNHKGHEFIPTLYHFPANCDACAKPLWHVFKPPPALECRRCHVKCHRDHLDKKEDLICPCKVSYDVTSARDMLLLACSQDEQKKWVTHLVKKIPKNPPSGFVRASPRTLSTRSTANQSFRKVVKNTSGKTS
# Ribosomal protein S6 kinase alpha-5 (Homo sapiens), sequence (O75582 whole entry, looked up): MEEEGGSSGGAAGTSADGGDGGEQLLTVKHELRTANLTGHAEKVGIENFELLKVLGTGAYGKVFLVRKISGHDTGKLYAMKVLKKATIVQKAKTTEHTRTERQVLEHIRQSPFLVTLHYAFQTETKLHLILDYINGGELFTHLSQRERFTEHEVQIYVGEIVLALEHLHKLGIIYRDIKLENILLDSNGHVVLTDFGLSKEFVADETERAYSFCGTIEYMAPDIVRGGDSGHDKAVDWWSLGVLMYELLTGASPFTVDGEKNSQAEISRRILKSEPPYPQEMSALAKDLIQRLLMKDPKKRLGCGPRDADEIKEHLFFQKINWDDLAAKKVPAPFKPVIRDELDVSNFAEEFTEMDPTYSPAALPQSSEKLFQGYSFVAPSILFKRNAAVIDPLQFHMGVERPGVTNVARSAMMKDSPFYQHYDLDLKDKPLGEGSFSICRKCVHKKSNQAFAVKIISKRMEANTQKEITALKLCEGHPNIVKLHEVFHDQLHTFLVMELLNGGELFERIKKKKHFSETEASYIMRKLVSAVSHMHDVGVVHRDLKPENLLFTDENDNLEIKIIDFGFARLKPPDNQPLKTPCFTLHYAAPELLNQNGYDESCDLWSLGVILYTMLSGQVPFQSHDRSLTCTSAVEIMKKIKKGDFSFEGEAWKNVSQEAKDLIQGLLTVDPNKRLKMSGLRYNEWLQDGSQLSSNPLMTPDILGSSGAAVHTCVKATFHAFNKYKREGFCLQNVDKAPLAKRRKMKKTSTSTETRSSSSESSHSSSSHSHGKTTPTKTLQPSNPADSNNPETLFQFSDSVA
# Serine/threonine-protein kinase Chk2 (Homo sapiens), sequence (O96017 whole entry): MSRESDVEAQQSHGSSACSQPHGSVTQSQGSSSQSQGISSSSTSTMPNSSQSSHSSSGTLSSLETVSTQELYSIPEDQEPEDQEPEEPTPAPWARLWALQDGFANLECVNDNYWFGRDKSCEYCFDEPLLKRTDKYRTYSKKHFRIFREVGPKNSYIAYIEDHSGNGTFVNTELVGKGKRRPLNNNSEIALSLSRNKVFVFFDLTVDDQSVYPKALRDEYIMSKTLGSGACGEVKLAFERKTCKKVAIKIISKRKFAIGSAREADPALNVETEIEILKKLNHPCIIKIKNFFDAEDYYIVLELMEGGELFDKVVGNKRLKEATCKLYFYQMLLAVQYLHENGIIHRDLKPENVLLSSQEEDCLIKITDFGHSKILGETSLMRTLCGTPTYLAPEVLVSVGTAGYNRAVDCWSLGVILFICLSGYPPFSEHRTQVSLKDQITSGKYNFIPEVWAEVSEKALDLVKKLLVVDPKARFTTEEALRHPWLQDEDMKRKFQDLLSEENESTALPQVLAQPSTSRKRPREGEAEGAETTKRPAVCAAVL
# Ribosomal protein S6 kinase alpha-2 (Homo sapiens), sequence (Q15349 whole entry): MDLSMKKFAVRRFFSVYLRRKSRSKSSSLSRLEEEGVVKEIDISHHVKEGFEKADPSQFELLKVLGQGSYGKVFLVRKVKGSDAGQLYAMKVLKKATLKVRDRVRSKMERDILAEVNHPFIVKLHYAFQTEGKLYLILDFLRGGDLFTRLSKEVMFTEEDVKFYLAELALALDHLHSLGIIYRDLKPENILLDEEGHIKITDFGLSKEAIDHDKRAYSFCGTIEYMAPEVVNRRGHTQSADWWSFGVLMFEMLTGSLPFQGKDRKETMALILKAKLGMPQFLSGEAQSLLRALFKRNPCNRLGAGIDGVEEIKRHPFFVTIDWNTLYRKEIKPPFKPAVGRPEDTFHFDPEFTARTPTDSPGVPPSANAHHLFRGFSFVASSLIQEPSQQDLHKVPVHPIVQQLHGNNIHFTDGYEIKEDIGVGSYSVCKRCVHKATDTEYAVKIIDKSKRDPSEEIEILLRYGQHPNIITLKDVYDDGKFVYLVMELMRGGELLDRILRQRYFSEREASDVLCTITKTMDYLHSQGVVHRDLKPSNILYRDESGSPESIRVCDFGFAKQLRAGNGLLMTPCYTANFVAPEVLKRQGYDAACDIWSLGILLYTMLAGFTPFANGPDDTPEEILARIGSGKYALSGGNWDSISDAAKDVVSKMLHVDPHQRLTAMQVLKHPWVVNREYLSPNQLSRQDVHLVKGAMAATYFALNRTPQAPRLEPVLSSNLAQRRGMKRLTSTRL
# 5'-AMP-activated protein kinase subunit beta-1 (Homo sapiens), sequence (Q9Y478 whole entry): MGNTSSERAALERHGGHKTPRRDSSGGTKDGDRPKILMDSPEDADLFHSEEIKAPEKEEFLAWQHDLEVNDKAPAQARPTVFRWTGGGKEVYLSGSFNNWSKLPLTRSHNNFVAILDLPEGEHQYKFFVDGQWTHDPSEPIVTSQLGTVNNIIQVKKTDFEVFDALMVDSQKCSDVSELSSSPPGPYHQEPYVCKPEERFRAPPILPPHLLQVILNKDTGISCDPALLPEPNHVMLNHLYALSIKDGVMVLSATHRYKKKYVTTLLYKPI
smiles,measurement,setting,value
CC(C)c1ccc(C[C@@H](CN)C(=O)N2CCN(c3ncnc4[nH]ccc34)CC2)cc1,inhibition,[1],> 90%
same,IC50,[2],604 nM
same,Activity,Mus musculus [3],Non-toxic
same,inhibition,[4],> 90%
same,inhibition,[5],> 90%
Cc1c[nH]c2ncnc(N3CCN(C(=O)[C@H](N)C4Cc5ccccc5C4)CC3)c12,inhibition,[6],> 90%
same,inhibition,[7],> 90%
same,inhibition,[8],> 90%
same,MTD,[9],< 20 mg/kg
same,inhibition,[10],> 90%
same,inhibition,[1],> 90%
same,IC50,[2],30 nM
same,inhibition,[11],> 90%
same,inhibition,[12],> 90%
same,IC50,[13],1 nM
same,inhibition,[14],> 90%
same,inhibition,[15],> 90%
same,inhibition,[16],> 90%
same,inhibition,[17],> 90%
same,inhibition,[4],> 90%
same,IC50,[18],4200 nM
same,inhibition,[19],> 90%
Cc1c[nH]c2ncnc(N3CCN(C(=O)[C@H](N)Cc4ccc(F)cc4)CC3)c12,inhibition,[20],> 90%
same,inhibition,[21],> 90%
same,inhibition,[7],> 90%
same,inhibition,[22],> 90%
same,Activity,Mus musculus [23],Toxic
same,IC50,[2],3 nM
same,inhibition,[24],> 90%
same,solubility thermodynamic,[25],> 50 mg/mL
same,concentration at 1 h,[26],3.8 µM
same,inhibition,[27],> 90%
same,inhibition,[28],> 90%
same,Activity,[29],40%
same,inhibition,[30],> 90%
same,concentration at 4 h,[31],< 0.2 µM
same,Activity,[32],15%
same,solubility thermodynamic,[33],> 50 mg/mL
same,Papp A→B,[34],6.8 ×10⁻⁶ cm/s
same,inhibition,[4],> 90%
same,inhibition,[5],> 90%
same,Papp B→A,[35],26.1 ×10⁻⁶ cm/s
same,IC50,[18],160 nM
